In experiment [1] the target is 5-hydroxytryptamine receptor 7 (Homo sapiens, UniProt P34969). The experiment in a line: Displacement of [3H]-LSD from human 5-HT7 receptor by liquid scintillation counting method. For orientation: In a radioligand displacement assay an active substance lowers the binding of a labelled ligand.
In experiment [2] the target is T1, 5-hydroxytryptamine receptor 2C (Homo sapiens, UniProt P28335).
T1 sequence (P28335 whole entry): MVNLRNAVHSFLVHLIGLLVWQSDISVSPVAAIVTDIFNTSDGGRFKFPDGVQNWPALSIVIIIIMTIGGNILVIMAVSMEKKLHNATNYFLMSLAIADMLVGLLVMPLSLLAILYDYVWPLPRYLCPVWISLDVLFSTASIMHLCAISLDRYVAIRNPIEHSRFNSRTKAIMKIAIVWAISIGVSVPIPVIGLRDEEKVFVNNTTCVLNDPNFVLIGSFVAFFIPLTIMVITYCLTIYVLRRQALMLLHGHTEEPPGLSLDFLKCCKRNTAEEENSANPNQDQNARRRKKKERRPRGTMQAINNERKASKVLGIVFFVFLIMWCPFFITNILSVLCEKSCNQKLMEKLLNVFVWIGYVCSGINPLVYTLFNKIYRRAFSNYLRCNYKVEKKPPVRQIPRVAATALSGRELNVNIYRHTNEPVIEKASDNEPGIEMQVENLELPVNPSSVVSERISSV
The experiment in a line: Displacement of [3H]-mesulergine from human 5-HT2C receptor by liquid scintillation counting method. A digest of the protocol:
(§1)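 Binding assays run by the NIMH Psychoactive Drug Screening Program (PDSP) using its previously reported methods and radioligands. Affinity is given as Ki.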

For the next experiment, the target named is Histamine H1 receptor (Homo sapiens, UniProt P35367). Put plainly: Displacement of [3H]-pyrilamine from human histamine H1 receptor by liquid scintillation counting method. A digest of the protocol: as §1
Histamine H1 receptor, sequence (P35367 whole entry): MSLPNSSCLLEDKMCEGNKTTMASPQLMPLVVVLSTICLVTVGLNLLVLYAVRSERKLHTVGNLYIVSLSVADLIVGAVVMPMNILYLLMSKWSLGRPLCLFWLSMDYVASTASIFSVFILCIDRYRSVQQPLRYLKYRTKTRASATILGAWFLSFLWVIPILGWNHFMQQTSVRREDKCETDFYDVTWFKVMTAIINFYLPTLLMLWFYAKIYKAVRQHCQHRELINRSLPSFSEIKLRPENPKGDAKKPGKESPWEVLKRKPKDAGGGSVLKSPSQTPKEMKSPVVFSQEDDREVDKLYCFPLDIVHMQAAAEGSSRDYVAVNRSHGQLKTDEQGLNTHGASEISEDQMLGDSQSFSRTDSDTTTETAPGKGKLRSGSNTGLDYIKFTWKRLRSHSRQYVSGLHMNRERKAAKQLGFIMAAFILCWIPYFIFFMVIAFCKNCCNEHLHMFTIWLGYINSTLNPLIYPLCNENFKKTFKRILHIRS

5-hydroxytryptamine receptor 7, sequence (P34969 whole entry): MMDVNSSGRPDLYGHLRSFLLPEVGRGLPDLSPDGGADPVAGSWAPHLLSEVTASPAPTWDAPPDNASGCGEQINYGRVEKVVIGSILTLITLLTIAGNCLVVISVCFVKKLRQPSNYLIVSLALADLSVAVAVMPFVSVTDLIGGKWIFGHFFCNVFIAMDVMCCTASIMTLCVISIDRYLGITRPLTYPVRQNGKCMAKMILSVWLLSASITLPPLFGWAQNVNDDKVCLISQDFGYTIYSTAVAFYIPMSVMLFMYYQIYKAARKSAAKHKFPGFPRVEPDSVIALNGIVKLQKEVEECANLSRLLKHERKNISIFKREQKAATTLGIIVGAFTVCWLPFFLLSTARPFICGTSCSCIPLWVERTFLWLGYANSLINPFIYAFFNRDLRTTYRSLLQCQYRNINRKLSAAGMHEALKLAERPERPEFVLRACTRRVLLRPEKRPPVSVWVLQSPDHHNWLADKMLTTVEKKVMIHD

The term Ki denotes the dissociation constant of the complex between target and ligand, obtained from inhibition or displacement. Higher therefore signals lower affinity. In the case of `Clc1ccc(C(=[C][C][C]N2[C][C]c3ccccc3[C]2)c2ccc(Cl)cc2)cc1`, the Ki in experiment [1] is 0.501 µM; in experiment [2], 2.04 µM; on Histamine H1 receptor it was 1 µM.
